According to paper PMC3132207 (Journal of medicinal chemistry, 2011):

Key:
[1] = molecular target: heteromeric rod CNG channels consisting of CNGA1 and CNGB1 subunits (Bos taurus, UniProt Q00194+Q28181); format: cell-based; settings: 20 µM blocker, Vm = +50 mV
chymotrypsin = chymotrypsin (Bos taurus, UniProt P00766); assay: In vitro hydrolysis by chymotrypsin; format: in vitro ADME; settings: 50 µM compound, 37 °C
Outline: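 Hydrolysis was followed by diode-array UV absorbance at the product peak wavelength, starting on compound addition. Runs were in triplicate. Enzyme activity was confirmed separately with 90 µM 4-nitrophenyl acetate in 0.1 M HEPES, pH 6.5, 37 °C, read at 404 nm for 10 min.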

proteinase K = proteinase K (Parengyodontium album, UniProt P06873); assay: In vitro hydrolysis by proteinase K; format: in vitro ADME, Engyodontium album; settings: 50 µM compound, 37 °C
Chain of proteinase K (P06873 106-384): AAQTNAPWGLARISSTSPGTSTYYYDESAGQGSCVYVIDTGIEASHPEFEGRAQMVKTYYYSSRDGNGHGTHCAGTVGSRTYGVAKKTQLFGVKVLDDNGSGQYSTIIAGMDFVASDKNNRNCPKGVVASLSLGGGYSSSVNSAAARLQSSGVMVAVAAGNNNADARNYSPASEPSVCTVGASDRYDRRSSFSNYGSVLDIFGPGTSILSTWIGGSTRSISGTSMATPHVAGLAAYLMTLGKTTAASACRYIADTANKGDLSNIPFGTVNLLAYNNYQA

[2] = molecular target: butyrylcholinesterase purified from human blood serum (Homo sapiens, UniProt P06276); assay: In vitro hydrolysis by serum cholinesterase; format: in vitro ADME; settings: even after 24 h incubations
Chain of butyrylcholinesterase purified from human blood serum (P06276 29-602): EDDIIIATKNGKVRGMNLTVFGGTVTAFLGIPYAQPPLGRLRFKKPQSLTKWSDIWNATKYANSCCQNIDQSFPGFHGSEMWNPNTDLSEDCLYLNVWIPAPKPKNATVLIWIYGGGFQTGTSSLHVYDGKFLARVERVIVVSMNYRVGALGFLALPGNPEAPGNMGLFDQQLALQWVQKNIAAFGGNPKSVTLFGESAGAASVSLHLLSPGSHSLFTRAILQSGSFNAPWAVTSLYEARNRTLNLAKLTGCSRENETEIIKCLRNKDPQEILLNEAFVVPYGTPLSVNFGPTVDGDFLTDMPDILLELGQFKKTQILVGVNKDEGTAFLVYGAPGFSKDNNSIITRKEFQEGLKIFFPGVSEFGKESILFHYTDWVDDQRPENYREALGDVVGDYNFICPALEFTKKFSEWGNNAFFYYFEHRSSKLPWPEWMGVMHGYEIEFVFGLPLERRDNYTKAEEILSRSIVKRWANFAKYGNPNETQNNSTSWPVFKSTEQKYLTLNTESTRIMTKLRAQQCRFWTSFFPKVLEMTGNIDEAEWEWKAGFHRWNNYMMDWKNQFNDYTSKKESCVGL

Chain of heteromeric rod CNG channels consisting of CNGA1 and CNGB1 subunits (Q00194 whole entry): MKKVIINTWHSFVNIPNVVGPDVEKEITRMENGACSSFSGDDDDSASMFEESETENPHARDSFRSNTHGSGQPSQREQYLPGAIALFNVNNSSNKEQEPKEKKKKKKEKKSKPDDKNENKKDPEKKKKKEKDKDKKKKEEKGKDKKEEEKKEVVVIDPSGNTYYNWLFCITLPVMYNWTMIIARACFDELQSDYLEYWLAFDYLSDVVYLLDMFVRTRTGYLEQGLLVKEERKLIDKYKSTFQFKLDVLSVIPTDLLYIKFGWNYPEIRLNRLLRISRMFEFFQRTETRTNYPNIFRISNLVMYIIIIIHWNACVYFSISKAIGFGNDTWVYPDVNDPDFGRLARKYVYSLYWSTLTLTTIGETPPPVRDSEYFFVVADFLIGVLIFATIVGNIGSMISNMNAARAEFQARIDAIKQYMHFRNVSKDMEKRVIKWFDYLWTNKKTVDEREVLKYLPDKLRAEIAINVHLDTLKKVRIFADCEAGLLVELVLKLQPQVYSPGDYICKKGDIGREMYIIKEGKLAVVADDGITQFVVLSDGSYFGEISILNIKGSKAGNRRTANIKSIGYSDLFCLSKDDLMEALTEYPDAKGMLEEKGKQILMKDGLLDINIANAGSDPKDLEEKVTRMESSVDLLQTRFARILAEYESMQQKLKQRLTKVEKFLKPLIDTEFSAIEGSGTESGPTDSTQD
Chain of heteromeric rod CNG channels consisting of CNGA1 and CNGB1 subunits (Q28181 whole entry): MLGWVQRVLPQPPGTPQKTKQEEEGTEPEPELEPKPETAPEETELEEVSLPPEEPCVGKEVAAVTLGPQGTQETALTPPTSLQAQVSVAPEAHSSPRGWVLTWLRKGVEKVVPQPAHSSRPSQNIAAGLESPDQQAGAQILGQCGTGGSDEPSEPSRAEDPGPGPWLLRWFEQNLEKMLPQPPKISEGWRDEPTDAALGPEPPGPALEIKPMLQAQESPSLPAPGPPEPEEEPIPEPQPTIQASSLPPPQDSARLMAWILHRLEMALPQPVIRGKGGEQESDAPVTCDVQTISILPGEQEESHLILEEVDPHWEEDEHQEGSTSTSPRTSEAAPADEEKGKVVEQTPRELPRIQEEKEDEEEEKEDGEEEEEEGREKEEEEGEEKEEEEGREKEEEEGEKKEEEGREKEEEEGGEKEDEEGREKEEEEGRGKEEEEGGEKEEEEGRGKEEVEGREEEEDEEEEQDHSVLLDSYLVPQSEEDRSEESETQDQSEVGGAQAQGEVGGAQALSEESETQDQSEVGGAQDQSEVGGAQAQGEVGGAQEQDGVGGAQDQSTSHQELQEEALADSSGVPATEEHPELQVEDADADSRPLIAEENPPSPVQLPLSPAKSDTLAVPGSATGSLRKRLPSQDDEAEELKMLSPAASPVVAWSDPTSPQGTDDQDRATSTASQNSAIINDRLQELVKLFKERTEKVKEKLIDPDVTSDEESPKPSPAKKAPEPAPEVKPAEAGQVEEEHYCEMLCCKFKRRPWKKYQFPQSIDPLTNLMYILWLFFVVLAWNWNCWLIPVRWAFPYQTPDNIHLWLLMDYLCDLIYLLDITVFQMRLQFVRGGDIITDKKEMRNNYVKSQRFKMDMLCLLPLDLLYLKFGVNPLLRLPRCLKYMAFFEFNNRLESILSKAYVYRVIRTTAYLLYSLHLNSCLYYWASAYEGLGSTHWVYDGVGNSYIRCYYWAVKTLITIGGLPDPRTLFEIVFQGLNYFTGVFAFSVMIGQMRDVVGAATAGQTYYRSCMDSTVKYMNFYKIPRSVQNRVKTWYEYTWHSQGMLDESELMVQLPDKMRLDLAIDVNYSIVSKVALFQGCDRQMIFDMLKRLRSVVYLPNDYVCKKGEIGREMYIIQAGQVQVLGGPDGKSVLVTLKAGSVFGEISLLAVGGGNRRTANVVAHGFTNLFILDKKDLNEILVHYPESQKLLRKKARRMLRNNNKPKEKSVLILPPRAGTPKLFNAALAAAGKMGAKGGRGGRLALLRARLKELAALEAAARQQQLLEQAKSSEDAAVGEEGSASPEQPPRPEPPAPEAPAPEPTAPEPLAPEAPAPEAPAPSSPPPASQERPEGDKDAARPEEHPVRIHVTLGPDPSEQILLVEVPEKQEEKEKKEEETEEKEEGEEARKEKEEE

## COc1ccc([C@H]2Sc3ccccc3N(CCN(C)C)C(=O)[C@H]2OC(C)=O)cc1 (relative stereo) [l-cis-diltiazem]
[1]
  block of 2 mM cGMP-induced currents: 74.2 ± 5.8%

## CCCCNc1ccc(C(=O)NCCN(C)C)cc1 [Compound 6, 4-(Butylamino)-N-(2-(dimethylamino)ethyl)benzamide]
chymotrypsin
  hydrolysis by chymotrypsin: resistant
Proteinase K
  hydrolysis by proteinase K: resistant

## CCCCCCCCNc1ccc(C(=O)NCCN(C)C)cc1 [Compound 7, 4-(Octylamino)-N-(2-(dimethylamino)ethyl)benzamide]
chymotrypsin
  hydrolysis by chymotrypsin: resistant
Proteinase K
  hydrolysis by proteinase K: resistant

## CCCCNc1ccc(C(=S)NCCN(C)C)cc1 [Compound 8, 4-(Butylamino)-N-(2-(dimethylamino)ethyl)benzothioamide]
chymotrypsin
  hydrolysis by chymotrypsin: completely resistant
[2]
  hydrolysis product detection by butyrylcholinesterase: much too stable for our system to detect any hydrolysis product
Proteinase K
  hydrolysis by proteinase K: completely resistant

## CCCCCCCCNc1ccc(C(=S)NCCN(C)C)cc1 [Compound 9, 4-(Octylamino)-N-(2-(dimethylamino)ethyl)benzothioamide]
chymotrypsin
  hydrolysis by chymotrypsin: completely resistant
[2]
  hydrolysis product detection by butyrylcholinesterase: much too stable for our system to detect any hydrolysis product
Proteinase K
  hydrolysis by proteinase K: completely resistant
